Consider 56 compounds from ChEMBL document CHEMBL3120066, “Discovery of a novel class of potent HCV NS4B inhibitors: SAR studies on piperazinone derivatives” (J Med Chem, 2014).

In general, EC90 refers to the concentration at which the effect reaches the 90% level.

The subject of this experiment is Hepatitis C virus. The experiment can be described thus: Antiviral activity against HCV1b infected in clone A and ET-lunet cells assessed as inhibition of viral replication after 4 days by RT-PCR analysis. It counts as functional, organism-based, Hepacivirus hominis. Particulars: genotype 1b, 96 h. The method in brief:
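Run in HCV genotype 1a and 1b replicon cells; each reported value is the mean of n = 2 independent determinations.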

SMILES strings stand for the structures.

On to `CC(C)C[C@H]1CN(C(=O)c2cc(-c3ccc(Cl)cc3)on2)[C@@H](CC(C)C)C(=O)N1`, for which the 90% effect concentration (EC90) was 290 nM.

For the compound `CCC[C@H]1CN(C(=O)[C@@H]2C[C@H]2c2ccccc2)[C@@H](CC(C)C)C(=O)N1`, the EC90 stood at 900 nM.

Consider `CC(C)C[C@H]1C(=O)N[C@@H](CC(C)(C)C)CN1C(=O)c1cc(-c2ccc(F)cc2)on1`, for which the concentration for an effect of 90% (EC90) came to 2000 nM.

Turning to `CC(C)C[C@H]1CN(C(=O)/C=C/c2ccc(C(F)(F)F)cc2)[C@@H](CC(C)C)C(=O)N1`, the concentration for an effect of 90% (EC90) worked out at 8100 nM.

Regarding `CC(C)C[C@H]1C(=O)N[C@@H](c2ccsc2Cl)CN1C(=O)c1cc(-c2ccc(F)cc2)on1`, the EC90 was determined as 4 nM.

With `CC(C)C[C@H]1CN(C(=O)c2cc(-c3ccc(F)cc3)on2)[C@@H](CC(C)C)C(=O)N1`, the EC90 worked out at 130 nM.

For the compound `CC(C)C[C@H]1CN(C(=O)c2cc(-c3ccc([N+](=O)[O-])cc3)on2)[C@@H](CC(C)C)C(=O)N1`, the EC90 is 2600 nM.

Take `CC(C)C[C@H]1CN(C(=O)c2ccc(-c3ccccc3)o2)[C@@H](CC(C)C)C(=O)N1`: the EC90 is more than 5800 nM.

`CCCC[C@H]1CN(C(=O)c2cc(-c3ccc(F)cc3)on2)[C@@H](CC(C)C)C(=O)N1`: the EC90 stood at 530 nM.

With `CC(C)C[C@H]1C(=O)N[C@@H](CC2CC2)CN1C(=O)c1cc(-c2ccc(F)cc2)on1`, the EC90 was determined as 450 nM.

As for `CC(C)C[C@H]1CN(C(=O)c2cc(-c3ccc(F)c(F)c3)on2)[C@@H](CC(C)C)C(=O)N1`, the concentration for an effect of 90% (EC90) amounted to 650 nM.

Turning to `CC(C)C[C@H]1CN(C(=O)/C=C/c2ccc(Br)cc2)[C@@H](CC(C)C)C(=O)N1`, the EC90 came to 7800 nM.

Take `CC(C)C[C@H]1CN(C(=O)c2cc(-c3ccc(N(C)C)cc3)on2)[C@@H](CC(C)C)C(=O)N1`: the EC90 was more than 10000 nM.

Regarding `CC(C)C[C@H]1C(=O)N[C@@H](c2ccc(C(F)(F)F)cc2)CN1C(=O)c1cc(-c2ccc(F)cc2)on1`, the 90% effect concentration (EC90) was found to be 2750 nM.

With `CC(C)C[C@H]1CN(C(=O)/C=C\c2ccccc2)[C@@H](CC(C)C)C(=O)N1`, the EC90 was more than 10000 nM.

As for `Cc1ccc(-c2cc(C(=O)N3C[C@H](CC(C)C)NC(=O)[C@@H]3CC(C)C)no2)cc1`, the EC90 was 1540 nM.

On to `CC(C)C[C@H]1C(=O)N[C@@H](C2CCSCC2)CN1C(=O)c1cc(-c2ccc(F)cc2)on1`, for which the EC90 was determined as 870 nM.

Regarding `COC[C@H]1CN(C(=O)c2cc(-c3ccc(F)cc3)on2)[C@@H](CC(C)C)C(=O)N1`, the 90% effect concentration (EC90) is more than 10000 nM.

In the case of `COc1ccc(-c2cc(C(=O)N3C[C@H](CC(C)C)NC(=O)[C@@H]3CC(C)C)no2)cc1`, the 90% effect concentration (EC90) amounted to 1350 nM.

For the compound `CC(C)C[C@H]1CN(C(=O)c2csc(-c3ccccc3)n2)[C@@H](CC(C)C)C(=O)N1`, the EC90 is more than 7900 nM.

For the compound `CSCC[C@H]1CN(C(=O)c2cc(-c3ccc(F)cc3)on2)[C@@H](CC(C)C)C(=O)N1`, the 90% effect concentration (EC90) was found to be 390 nM.

On to `CC(C)C[C@H]1CN(C(=O)/C=C/c2ccc(F)cc2)[C@@H](CC(C)C)C(=O)N1`, for which the concentration for an effect of 90% (EC90) came to 1500 nM.

`CC[C@H]1C(=O)N[C@@H](CC(C)C)CN1C(=O)[C@@H]1C[C@H]1c1ccccc1`: the EC90 was more than 10000 nM.

Turning to `CC(C)C[C@H]1C(=O)N[C@@H](C(C)C)CN1C(=O)c1cc(-c2ccc(F)cc2)on1`, the EC90 was 170 nM.

With `CC(C)C[C@H]1CN(C(=O)C#Cc2ccccc2)[C@@H](CC(C)C)C(=O)N1`, the EC90 is 3200 nM.

As to `CC(C)C[C@H]1C(=O)N[C@@H](c2nccs2)CN1C(=O)c1cc(-c2ccc(F)cc2)on1`, the EC90 is more than 10000 nM.

In the case of `CC(C)C[C@H]1CN(C(=O)c2cn(-c3ccccc3)cn2)[C@@H](CC(C)C)C(=O)N1`, the EC90 is more than 10000 nM.

As to `CC(C)C[C@H]1CN(C(=O)/C=C/c2ccccc2Cl)[C@@H](CC(C)C)C(=O)N1`, the EC90 amounted to 9700 nM.

Take `CC(C)C[C@H]1CN(C(=O)/C=C/c2ccc(F)cc2F)[C@@H](CC(C)C)C(=O)N1`: the EC90 stood at 1500 nM.

Take `CC(C)C[C@H]1CN(C/C=C/c2ccccc2)[C@@H](CC(C)C)C(=O)N1`: the EC90 was determined as 3300 nM.

On to `CC(C)C[C@H]1CN(C(=O)/C=C/c2ccc([N+](=O)[O-])cc2)[C@@H](CC(C)C)C(=O)N1`, for which the concentration for an effect of 90% (EC90) is more than 10000 nM.

Consider `CC(C)C[C@H]1CN(C(=O)c2cc(-c3ccc(C#N)cc3)on2)[C@@H](CC(C)C)C(=O)N1`, for which the EC90 turned out to be 1530 nM.

Regarding `CCC[C@H]1CN(C(=O)c2cc(-c3ccc(F)cc3)on2)[C@@H](CC(C)C)C(=O)N1`, the EC90 worked out at 100 nM.

For `CC(C)C[C@H]1C(=O)N[C@@H](CN(C)C)CN1C(=O)c1cc(-c2ccc(F)cc2)on1`, the EC90 turned out to be 2740 nM.

`CC(C)C[C@H]1CN(C(=O)/C=C/c2ccc(N(C)C)cc2)[C@@H](CC(C)C)C(=O)N1`: the EC90 was more than 10000 nM.

For the compound `CC[C@H](C)[C@H]1CN(C(=O)[C@@H]2C[C@H]2c2ccccc2)[C@@H](CC(C)C)C(=O)N1`, the EC90 is more than 10000 nM.

With `Cc1ccsc1[C@H]1CN(C(=O)c2cc(-c3ccc(F)cc3)on2)[C@@H](CC(C)C)C(=O)N1`, the EC90 was 680 nM.

In the case of `CC(C)C[C@H]1C(=O)N[C@@H](c2ncco2)CN1C(=O)c1cc(-c2ccc(F)cc2)on1`, the EC90 was more than 10000 nM.

As for `CC(C)C[C@H]1C(=O)N[C@@H](c2ccsc2)CN1C(=O)c1cc(-c2ccc(F)cc2)on1`, the concentration for an effect of 90% (EC90) was determined as 26 nM.

For `CC(C)C[C@H]1C(=O)N[C@@H](C(C)(C)C)CN1C(=O)c1cc(-c2ccc(F)cc2)on1`, the concentration for an effect of 90% (EC90) stood at 1800 nM.

Regarding `Cc1ccc([C@H]2CN(C(=O)c3cc(-c4ccc(F)cc4)on3)[C@@H](CC(C)C)C(=O)N2)s1`, the concentration for an effect of 90% (EC90) amounted to 180 nM.

On to `CC(C)C[C@H]1CN(C(=O)/C=C/c2ccccc2)[C@@H](CC(C)C)C(=O)N1`, for which the EC90 came out at 2300 nM.

`Cc1ccc([C@H]2CN(C(=O)c3cc(-c4ccc(F)cc4)on3)[C@@H](CC(C)C)C(=O)N2)cc1`: the EC90 amounted to 760 nM.

As to `CC(C)C[C@H]1C(=O)N[C@@H](CO)CN1C(=O)c1cc(-c2ccc(F)cc2)on1`, the concentration for an effect of 90% (EC90) was more than 10000 nM.

Take `CC(C)C[C@H]1CN(C(=O)/C=C/c2ccc(Cl)cc2)[C@@H](CC(C)C)C(=O)N1`: the concentration for an effect of 90% (EC90) came to 1600 nM.

Turning to `CC(C)C[C@H]1CN(C(=O)C2CC2)[C@@H](CC(C)C)C(=O)N1`, the EC90 was more than 10000 nM.

Consider `CC(C)C[C@H]1C(=O)N[C@@H](C2CCCCC2)CN1C(=O)c1cc(-c2ccc(F)cc2)on1`, for which the EC90 came to 190 nM.

On to `CC(C)C[C@H]1CN(C(=O)c2cc(-c3ccc(Br)cc3)on2)[C@@H](CC(C)C)C(=O)N1`, for which the EC90 is 470 nM.

Regarding `CC(C)C[C@H]1C(=O)N[C@@H](C2CCOCC2)CN1C(=O)c1cc(-c2ccc(F)cc2)on1`, the concentration for an effect of 90% (EC90) turned out to be 470 nM.

With `CSC[C@H]1CN(C(=O)c2cc(-c3ccc(F)cc3)on2)[C@@H](CC(C)C)C(=O)N1`, the concentration for an effect of 90% (EC90) is 240 nM.

In the case of `CC(C)C[C@H]1CN(C(=O)[C@@H]2C[C@H]2c2ccccc2)[C@@H](CC(C)C)C(=O)N1C`, the concentration for an effect of 90% (EC90) was 8800 nM.

For the compound `CC(C)C[C@H]1C(=O)N[C@@H](CC(C(F)(F)F)C(F)(F)F)CN1C(=O)c1cc(-c2ccc(F)cc2)on1`, the EC90 came to 7250 nM.

`CC(C)C[C@H]1CN(C(=O)c2cccc(-c3ccccc3)c2)[C@@H](CC(C)C)C(=O)N1`: the 90% effect concentration (EC90) is more than 10000 nM.

Take `CC(C)C[C@H]1CN(C(=O)c2cc(-c3ccccc3)[nH]n2)[C@@H](CC(C)C)C(=O)N1`: the 90% effect concentration (EC90) is more than 10000 nM.

With `Cc1ccc(/C=C/C(=O)N2C[C@H](CC(C)C)NC(=O)[C@@H]2CC(C)C)cc1`, the EC90 was determined as 5300 nM.

Turning to `CC[C@@H](C)[C@H]1CN(C(=O)c2cc(-c3ccc(F)cc3)on2)[C@@H](CC(C)C)C(=O)N1`, the 90% effect concentration (EC90) was more than 10000 nM.
